Source: ChEMBL document CHEMBL3414496, “Synthesis and biological evaluation of novel 2-heteroarylimino-1,3-thiazolidin-4-ones as potential anti-tumor agents” (Eur J Med Chem, 2015)
Activity calls are given as the source filed them. No cut-off for these calls is given here.

Tests used:
HT-29 [1] = test: Induction of NQO1 expression in human HT-29 cells at 2.5 uM after 4 hrs by Western blotting method; format: functional
Procedure, shortened: (§1)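 Whole-cell lysates from treated HT29 cells in pH 7.5 Hepes/KOH buffer with EDTA, KCl, Igepal, DTT and protease inhibitors. 50 µg protein run on 10-15% SDS-PAGE and transferred to nitrocellulose. Probed overnight at 4°C with anti-HO-1 (1:1 000), anti-NQO1 (1:1 000) or anti-GCL (1:500), then HRP secondary for 45 min and chemiluminescence. Bands normalized to GAPDH (1:10 000), with the DMSO ratio set to 1.00. Representative of three experiments.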

HT-29 [2] = test: Induction of NQO1 expression in human HT-29 cells at 2.5 uM after 2 hrs by Western blotting method; format: functional; procedure, shortened: as §1
HT-29 [3] = test: Induction of NQO1 expression in human HT-29 cells at 2.5 uM after 6 hrs by Western blotting method; format: functional; procedure, shortened: as §1
HT-29 [4] = test: Induction of HO1 expression in human HT-29 cells at 2.5 uM after 4 hrs by Western blotting method; format: functional
Procedure, shortened: (§2)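 HT29 whole-cell lysates in Hepes/KOH pH 7.5 with EDTA, KCl, NP40, DTT, protease inhibitors; 50 µg protein on 10–15% SDS-PAGE, nitrocellulose, overnight 4°C primary antibody (GCL 1:500, HO-1 1:1000), HRP secondary, chemiluminescence. Bands normalized to GAPDH (1:10 000), DMSO ratio set at 1.00; representative of three independent experiments.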

HT-29 [5] = test: Induction of GCL expression in human HT-29 cells at 2.5 uM after 4 hrs by Western blotting method; format: functional; procedure, shortened: as §2
HT-29 [6] = test: Induction of GCL expression in human HT-29 cells at 2.5 uM after 2 hrs by Western blotting method; format: functional; procedure, shortened: as §2
HT-29 [7] = test: Induction of HO1 expression in human HT-29 cells at 2.5 uM after 24 hrs by Western blotting method; format: functional; procedure, shortened: as §2
HT-29 [8] = test: Induction of Nrf2 expression in human HT-29 cells nuclei homogenates over 1 to 6 hrs by Western blotting method; format: functional, cell-based
Procedure, shortened: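 HT29 cells treated and fractionated, and nuclear homogenates immunoblotted with anti-Nrf2 (1:500) after SDS-PAGE and nitrocellulose transfer. Primary antibody overnight at 4°C, HRP secondary and chemiluminescence. Blots stripped and reprobed for GAPDH (1:10 000) for normalization, with the DMSO ratio set to 1.00. Representative of three independent experiments.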

HT-29 [9] = test: Induction of NQO1 expression in human HT-29 cells at 2.5 uM after 24 hrs by Western blotting method; format: functional; procedure, shortened: as §1
HT-29 [10] = test: Induction of HO1 expression in human HT-29 cells at 2.5 uM after 2 hrs by Western blotting method; format: functional; procedure, shortened: as §2
HT-29 [11] = test: Reduction in cell growth of human HT-29 cells at 2.5 uM after 3 days by trypan blue dye exclusion assay; format: functional, cell-based
Procedure, shortened: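 HT29 cells treated daily from 48 h after seeding, over three days with daily medium changes, in 0.1% (v/v) DMSO vehicle. Cells trypsinised, mixed 1:1 with 0.04% trypan blue, and living cells counted by haemocytometer under microscope. Mitotic index is treated count relative to DMSO control. Triplicate determinations, two independent experiments, mean ± S.E.M.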

HT-29 [12] = test: Reduction in cell viability of human HT-29 cells assessed as reduction in living cell level at 2.5 uM after 24 to 48 hrs by DCF-DA and propidium iodide staining based flow cytometry; format: functional
Procedure, shortened: (§3)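 HT29 cells treated two days after seeding, then loaded together with 50 µM DCF-DA and 25 µg/mL propidium iodide for 15 min at 37°C. Cells trypsinised, washed and resuspended in PBS; 30 000 cells per sample read by flow cytometry (FL-1, FL-3). Viable cells (PI-negative, DCF-positive) given as % of total events. Triplicates, two independent experiments.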

HT-29 [13] = test: Induction of cell cycle arrest in human HT-29 cells assessed as accumulation at G0/G1 phase by propidium iodide staining based flow cytometry (reference value: 67.7 +/- 0.5%); format: functional
HT-29 [14] = test: Growth inhibition of human HT-29 cells at 2.5 uM after 3 days by trypan blue dye exclusion assay; format: functional; conditions: HT-29, 72 h, read-out: GI
Procedure, shortened: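 HT29 cells treated 48 h after seeding, dosed daily with daily medium change over three days; drug diluted in DMSO, controls 0.1% (v/v) DMSO. Cells trypsinized, mixed 1:1 with 0.04% trypan blue, live cells counted by hematimeter. Reported as mitotic index (treated/DMSO count); triplicates from two independent experiments.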

HT-29 [15] = test: Induction of GCL expression in human HT-29 cells at 2.5 uM after 6 hrs by Western blotting method; format: functional; procedure, shortened: as §2
HT-29 [16] = test: Induction of GCL expression in human HT-29 cells at 2.5 uM after 24 hrs by Western blotting method; format: functional; procedure, shortened: as §2
HT-29 [17] = test: Induction of cell cycle arrest in human HT-29 cells assessed as accumulation at G2/M phase by propidium iodide staining based flow cytometry (reference value: 11.3 +/- 1%); format: functional
HT-29 [18] = test: Induction of cell cycle arrest in human HT-29 cells assessed as accumulation at subG1 phase by propidium iodide staining based flow cytometry (reference value: 2.3 +/- 0.1%); format: functional
HT-29 [19] = test: Induction of HO1 expression in human HT-29 cells at 2.5 uM after 6 hrs by Western blotting method; format: functional; procedure, shortened: as §2
HT-29 [20] = test: Induction of cell cycle arrest in human HT-29 cells assessed as accumulation at G0/G1 phase by propidium iodide staining based flow cytometry (reference value: 46.1 +/- 0.4%); format: functional
HT-29 [21] = test: Induction of NQO1 expression in human HT-29 cells at 1.5 uM after 24 hrs by Western blotting method; format: functional; procedure, shortened: as §1
HT-29 [22] = test: Induction of NQO1 expression in human HT-29 cells at 1.5 uM after 4 hrs by Western blotting method; format: functional; procedure, shortened: as §1
HT-29 [23] = test: Reduction in cell viability of human HT-29 cells assessed as reduction in living cell level at cytotoxic IC50 level after 24 to 48 hrs by DCF-DA and propidium iodide staining based flow cytometry; format: functional; procedure, shortened: as §3
HT-29 [24] = test: Induction of HO1 expression in human HT-29 cells at 6.4 uM after 24 hrs by Western blotting method; format: functional; procedure, shortened: as §2
HT-29 [25] = test: Induction of HO1 expression in human HT-29 cells at 6.4 uM after 6 hrs by Western blotting method; format: functional; procedure, shortened: as §2
HT-29 [26] = test: Induction of ROS generation in human HT-29 cells at cytotoxic IC50 level after 6 hrs by DCF-DA staining based fluorescence assay; format: functional, cell-based
Procedure, shortened: (§4)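 HT29 cells treated two days after seeding, then loaded with 50 µM DCF-DA for 15 min at 37°C. Cells trypsinized, washed and resuspended in PBS, and 30 000 cells/sample read by flow cytometry (FL-1). Expressed as % of DMSO-treated cells; […] for 1 h served as positive control. Triplicates from three independent experiments.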

HT-29 [27] = test: Induction of ROS generation in human HT-29 cells at cytotoxic IC50 level after 1 hr by DCF-DA staining based fluorescence assay; format: functional, cell-based; procedure, shortened: as §4
HT-29 [28] = test: Induction of GCL expression in human HT-29 cells at 10 uM after 6 hrs by Western blotting method; format: functional; procedure, shortened: as §2
HT-29 [29] = test: Induction of GCL expression in human HT-29 cells at 10 uM after 4 hrs by Western blotting method; format: functional; procedure, shortened: as §2
HT-29 [30] = test: Induction of HO1 expression in human HT-29 cells at 10 uM after 6 hrs by Western blotting method; format: functional; procedure, shortened: as §2

Row | Compound | fold change (FC) (HT-29 [1]) | fold change (FC) (HT-29 [2]) | fold change (FC) (HT-29 [3]) | fold change (FC) (HT-29 [4]) | fold change (FC) (HT-29 [5]) | fold change (FC) (HT-29 [6]) | fold change (FC) (HT-29 [7]) | Activity (HT-29 [8]) | fold change (FC) (HT-29 [9]) | fold change (FC) (HT-29 [10]) | inhibition (HT-29 [11]) | inhibition (HT-29 [12]) | Activity (HT-29 [13]) [%] | inhibition of growth at 2.5 µM (HT-29 [14]) [%] | fold change (FC) (HT-29 [15]) | fold change (FC) (HT-29 [16]) | Activity (HT-29 [17]) [%] | Activity (HT-29 [18]) [%] | Activity (HT-29 [20]) [%] | inhibition (HT-29 [23]) | also measured
1 | COc1ccc(/C=C2\S/C(=N\c3nc(-c4ccc(Cl)cc4)cs3)NC2=O)cc1 | 0.85 | 1.07 | 0.96 | 1 | 0.87 | 1.06 | 1 | inactive | 0.85 | 1 | Active | Active | 58.7 | 90 | 0.86 | 0.98 | 24.1 | 20.9 |  |  | fold change (FC) (HT-29 [19]): 1
2 | CN(C)c1ccc(/C=C2\S/C(=N\c3csc(-c4ccc(Cl)cc4)c3)NC2=O)cc1 |  |  |  |  |  |  |  | inactive |  |  |  |  |  |  |  |  |  |  | 1.5 | Active | fold change (FC) (HT-29 [21]): 1.07; fold change (FC) (HT-29 [22]): 1.06
3 | Cc1ccc(/C=C2\S/C(=N\c3csc(-c4ccc(Cl)cc4)c3)NC2=O)cc1 |  |  |  |  |  |  |  | inactive |  |  |  |  |  |  |  |  |  |  | 1.2 | Active | fold change (FC) (HT-29 [24]): 1; fold change (FC) (HT-29 [25]): 1
4 | COc1ccc(/C=C2\S/C(=N\c3csc(-c4ccc(Cl)cc4)c3)NC2=O)cc1OC |  |  |  |  |  |  |  |  |  |  |  |  |  |  |  |  |  |  | 2.3 | Active | Activity (HT-29 [26]): inactive; Activity (HT-29 [27]): Active; fold change (FC) (HT-29 [28]): 1.16; fold change (FC) (HT-29 [29]): 1.16; fold change (FC) (HT-29 [30]): 1
5 | COc1ccc(/C=C2\S/C(=N\c3csc(-c4ccc(Cl)cc4)c3)NC2=O)cc1 |  |  |  |  |  |  |  | inactive |  |  |  |  |  |  |  |  |  |  | 1.2 | Active | Activity (HT-29 [26]): inactive; Activity (HT-29 [27]): Active
6 | CN(C)c1ccc(/C=C2\S/C(=N\c3nc(-c4ccc(Cl)cc4)cs3)NC2=O)cc1 | 0.67 | 0.93 | 0.72 | 1 | 0.99 | 0.98 | 1 | inactive | 0.78 | 1 | Active | Active | 60.6 | 90 | 1.2 | 1.18 | 18.7 | 16.2 |  |  | fold change (FC) (HT-29 [19]): 1
